Measured values: ChEMBL document CHEMBL2169827, “4-Oxo-1,4-dihydropyridines as selective CB₂ cannabinoid receptor ligands. Part 2: discovery of new agonists endowed with protective effect against experimental colitis” (J Med Chem, 2012)
Calls of active or inactive are those of the source. The rule behind the calls is not given here.

Key:
Cannabinoid receptor 2 [1] = molecular target: T1, Cannabinoid receptor 2 (Homo sapiens, UniProt P34972); assay: Displacement of [3H]-CP55940 from human recombinant CB2 receptor expressed in CHO cells membrane at 1 uM by scintillation counting; format: cell membranes
Method in brief: (§1)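 Competitive radioligand displacement with [3H]-CP-55,940 at human CB1 or CB2; single-point screen at 1 μM, specific displacement recorded.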

Cannabinoid receptor 1 [2] = molecular target: T2, Cannabinoid receptor 1 (Homo sapiens, UniProt P21554); assay: Displacement of [3H]-CP55940 from human recombinant CB1 receptor expressed in CHO cells membrane at 1 uM by scintillation counting; format: cell membranes; method in brief: as §1
Cannabinoid receptor 2 [3] = molecular target: T1, Cannabinoid receptor 2; assay: Displacement of [3H]-CP55940 from human recombinant CB2 receptor expressed in CHO cells membrane by scintillation counting; format: cell membranes
Mus musculus [4] = assay: Anticolitis activity in TNBS-induced C57Bl6 mouse experimental colitis model assessed as reduction colitis macroscopic scores at 10 mg/kg, ip qd dosed 3 days before colitis induction; format: functional; parameters: scale not given: the % may be the effect or the level left; settings: route intraperitoneal
Method in brief: (§2)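 TNBS colitis in mice; test agent given ip once daily at 10 mg/kg; mice killed three days after TNBS and colon inflammation parameters assessed; 10 mice per group, mean ± SEM, compared with TNBS plus vehicle.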

Cannabinoid receptor 2 [5] = molecular target: T1, Cannabinoid receptor 2; assay: Agonist activity at human recombinant CB2 receptor expressed in CHO cells membrane by [35S]-GTPgammaS assay; format: functional, cell membranes
Cannabinoid receptor 1 [6] = molecular target: T2, Cannabinoid receptor 1; assay: Displacement of [3H]-CP55940 from human recombinant CB1 receptor expressed in CHO cells membrane by scintillation counting; format: cell membranes
Homo sapiens = organism: Homo sapiens; assay: Selectivity index, ratio of Ki for human recombinant CB1 receptor to KI for human recombinant CB2 receptor
Method in brief: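 Ki at hCB1 and hCB2 from [3H]-CP-55,940 competitive displacement; ratio CB1 Ki/CB2 Ki. Ki at CB1 determined only when 1 μM screen gave >60% displacement.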

Mus musculus [7] = assay: Anticolitis activity in TNBS-induced C57Bl6 mouse experimental colitis model assessed as reduction colitis histological scores at 10 mg/kg, ip qd dosed 3 days before colitis induction (reference value: 4.9 score); format: functional; settings: route intraperitoneal; method in brief: as §2
[8] = Permeability from apical to basolateral side in human Caco2 cells at 10 uM incubated for 60 mins; format: ADME, cell-based; settings: Caco-2, read-out: permeability
Method in brief: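 Caco-2 permeability: compound at 10 μM, samples at 0 and 60 min.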

Mus musculus [9] = assay: Effect on TNFalpha mRNA expression in TNBS-induced C57Bl6 mouse experimental colitis model at 10 mg/kg, ip qd dosed 3 days before colitis induction by real-time PCR method; format: functional, organism-based; parameters: dose 10 mg/kg; method in brief: as §2
[10] = molecular target: MDR1 (ABCB1, P-glycoprotein) (Homo sapiens, UniProt P08183); assay: Inhibition of MDR1 expressed in MDCK2 cells at 10 uM by calcein AM accumulation assay; format: cell-based, MDCK-II; settings: dog, MDCK2 cells expressing MDR1, probe calcein AM
Method in brief: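 P-gp interaction tested in MDR1-MDCKII cells via cellular uptake of calcein AM.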

Mus musculus [11] = assay: Anticolitis activity in TNBS-induced C57Bl6 mouse experimental colitis model assessed as MPO activity at 10 mg/kg, ip qd dosed 3 days before colitis induction (reference value: 73.7%) score); format: functional; settings: route intraperitoneal; method in brief: as §2
Mus musculus [12] = assay: Effect on IL-1beta mRNA expression in TNBS-induced C57Bl6 mouse experimental colitis model at 10 mg/kg, ip qd dosed 3 days before colitis induction by real-time PCR method; format: functional, organism-based; parameters: dose 10 mg/kg; method in brief: as §2
[13] = Stability in human liver microsomes assessed as compound remaining at 1 uM incubated for 60 mins; format: ADME, Microsome; settings: read-out: Stability
Method in brief: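 Incubation at 1 μM with human liver microsomes (0.3 mg/mL), 0 and 60 min; percent parent remaining at 60 min.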

[14] = Intrinsic clearance in mouse liver microsomes at 1 uM; format: ADME, Microsome; settings: read-out: CLH
[15] = Fraction unbound in human plasma at 37 degC by equilibrium dialysis method; format: ADME, cell-free
Method in brief: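 Plasma protein binding by equilibrium dialysis at 37 °C; free fraction reported.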

T2 sequence (P21554 whole entry): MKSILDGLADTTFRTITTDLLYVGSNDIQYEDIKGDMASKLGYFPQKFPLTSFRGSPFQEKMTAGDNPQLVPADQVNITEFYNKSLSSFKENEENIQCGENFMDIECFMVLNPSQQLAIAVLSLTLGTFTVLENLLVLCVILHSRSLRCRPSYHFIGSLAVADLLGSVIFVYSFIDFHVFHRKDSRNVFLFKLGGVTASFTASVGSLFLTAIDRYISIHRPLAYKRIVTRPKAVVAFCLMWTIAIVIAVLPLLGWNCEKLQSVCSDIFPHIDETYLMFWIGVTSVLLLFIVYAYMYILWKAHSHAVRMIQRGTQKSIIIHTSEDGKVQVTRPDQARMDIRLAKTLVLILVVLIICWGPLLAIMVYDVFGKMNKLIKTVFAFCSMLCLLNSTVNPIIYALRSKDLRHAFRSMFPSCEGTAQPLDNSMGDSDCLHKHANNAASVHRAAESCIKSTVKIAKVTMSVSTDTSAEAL
T1 sequence (P34972 whole entry): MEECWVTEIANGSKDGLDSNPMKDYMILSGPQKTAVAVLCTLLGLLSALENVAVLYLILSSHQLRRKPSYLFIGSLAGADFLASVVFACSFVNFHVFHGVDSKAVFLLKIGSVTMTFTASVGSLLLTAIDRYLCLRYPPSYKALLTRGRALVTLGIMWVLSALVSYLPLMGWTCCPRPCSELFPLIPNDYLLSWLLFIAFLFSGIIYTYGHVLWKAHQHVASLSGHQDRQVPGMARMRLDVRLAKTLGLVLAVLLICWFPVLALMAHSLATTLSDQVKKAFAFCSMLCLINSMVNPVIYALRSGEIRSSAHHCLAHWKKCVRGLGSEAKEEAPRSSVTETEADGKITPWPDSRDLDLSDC
Chain of MDR1 (ABCB1, P-glycoprotein) (P08183 whole entry): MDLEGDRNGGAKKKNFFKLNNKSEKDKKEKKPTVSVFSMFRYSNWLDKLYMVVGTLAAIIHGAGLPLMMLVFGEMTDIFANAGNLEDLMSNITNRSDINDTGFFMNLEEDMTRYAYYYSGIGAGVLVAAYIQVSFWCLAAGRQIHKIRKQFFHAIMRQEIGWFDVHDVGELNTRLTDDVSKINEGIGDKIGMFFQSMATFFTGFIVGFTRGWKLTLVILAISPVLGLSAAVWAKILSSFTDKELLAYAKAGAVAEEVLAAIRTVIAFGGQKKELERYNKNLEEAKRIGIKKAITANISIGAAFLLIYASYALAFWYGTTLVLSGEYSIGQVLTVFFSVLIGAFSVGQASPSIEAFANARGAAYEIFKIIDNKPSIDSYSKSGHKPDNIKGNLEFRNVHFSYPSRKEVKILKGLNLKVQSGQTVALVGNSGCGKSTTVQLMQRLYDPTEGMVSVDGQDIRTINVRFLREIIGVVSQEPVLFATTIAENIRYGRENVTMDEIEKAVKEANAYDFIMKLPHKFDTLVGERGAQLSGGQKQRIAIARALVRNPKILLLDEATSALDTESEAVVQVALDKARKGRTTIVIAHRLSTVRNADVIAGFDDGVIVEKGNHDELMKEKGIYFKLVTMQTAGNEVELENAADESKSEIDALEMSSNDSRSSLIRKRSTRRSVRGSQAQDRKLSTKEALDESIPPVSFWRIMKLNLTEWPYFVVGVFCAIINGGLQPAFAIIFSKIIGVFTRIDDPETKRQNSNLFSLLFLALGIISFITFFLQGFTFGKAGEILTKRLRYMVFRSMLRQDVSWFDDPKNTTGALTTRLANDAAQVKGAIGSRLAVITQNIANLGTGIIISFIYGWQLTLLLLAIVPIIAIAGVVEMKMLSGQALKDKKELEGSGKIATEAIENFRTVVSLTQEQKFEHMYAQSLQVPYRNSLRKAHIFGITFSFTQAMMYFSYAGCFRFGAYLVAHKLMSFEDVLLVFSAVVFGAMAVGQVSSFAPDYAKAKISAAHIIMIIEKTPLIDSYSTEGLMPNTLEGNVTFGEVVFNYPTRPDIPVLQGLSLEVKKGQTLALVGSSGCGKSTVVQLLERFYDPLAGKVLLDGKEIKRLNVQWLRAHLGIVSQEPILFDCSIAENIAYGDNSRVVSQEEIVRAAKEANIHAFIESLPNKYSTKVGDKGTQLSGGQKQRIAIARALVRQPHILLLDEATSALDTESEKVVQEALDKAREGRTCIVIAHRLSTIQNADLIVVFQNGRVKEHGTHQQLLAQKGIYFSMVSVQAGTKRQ

Row | SMILES | Activity (Cannabinoid receptor 2 [1]) | Activity (Cannabinoid receptor 1 [2]) | Ki (Cannabinoid receptor 2 [3]) | Activity (Mus musculus [4]) | EC50 (Cannabinoid receptor 2 [5]) | Ki (Cannabinoid receptor 1 [6]) | also measured
1 | CCCCCn1cc(C(=O)NC23CC4CC(CC(C4)C2)C3)c(=O)c(-c2cccc(C#N)c2)c1C | > 60% | > 60% | > 1000 nM |  |  |  | 
2 | CCCCCn1cc(C(=O)NC2C3CC4CC(C3)CC2C4)c(=O)cc1C(C)(C)C (stereo unspecified) | > 60% | > 60% | 9.6 nM | 51.5% | 452 nM | 562 nM | 
3 | CCCCCn1cc(C(=O)NC23CC4CC(CC(C4)C2)C3)c(=O)c(-c2ccc(C)cc2)c1C | > 60% | > 60% | > 1000 nM |  |  |  | 
4 | Cc1cc(=O)c(C(=O)NC23CC4CC(CC(C4)C2)C3)cn1CC1OCCO1 | > 60% | > 60% | > 1000 nM |  |  |  | 
5 | Cc1cc(=O)c(C(=O)NC23CC4CC(CC(C4)C2)C3)cn1CCCC(F)(F)F | > 60% | > 60% | 0.28 nM | 65.1% | 17.3 nM | > 1000 nM | Ratio Ki (Homo sapiens): > 3570
6 | Cc1cc(=O)c(C(=O)NC23CC4CC(CC(C4)C2)C3)cn1CCC1CCOCC1 | > 60% | > 60% | 196 nM |  |  |  | 
7 | CCCCCn1cc(C(=O)NCC2CC2)c(=O)cc1C(C)(C)C | > 60% | > 60% | 14.1 nM | 74.9% | 27.8 nM | 176 nM | Ratio Ki (Homo sapiens): > 10
8 | COC(Cn1cc(C(=O)NC23CC4CC(CC(C4)C2)C3)c(=O)cc1C)OC | > 60% | > 60% | > 1000 nM |  |  |  | 
9 | C/C=C\n1cc(C(=O)NC23CC4CC(CC(C4)C2)C3)c(=O)cc1C | > 60% | > 60% | > 1000 nM |  |  |  | 
10 | CCCCCn1cc(C(=O)NC(C)C)c(=O)cc1C | > 60% | > 60% | > 1000 nM |  |  |  | 
11 | CCCCCn1cc(C(=O)Nc2ccccc2)c(=O)cc1C | > 60% | > 60% | > 1000 nM |  |  |  | 
12 | CCCCCn1cc(C(=O)NC(C)C23CC4CC(CC(C4)C2)C3)c(=O)cc1C (racemic) | > 60% | > 60% | 6.4 nM | 74.9% | 84.2 nM | > 1000 nM | Ratio Ki (Homo sapiens): > 10
13 | CCCCCn1cc(C(=O)NCC2CC2)c(=O)cc1C | > 60% | > 60% | > 1000 nM |  |  |  | 
14 | CCCCCn1cc(C(=O)NC2C3CC4CC(C3)CC2C4)c(=O)cc1C (stereo unspecified) | > 60% | > 60% | 0.26 nM | 74.9% | 38.4 nM | > 1000 nM | Ratio Ki (Homo sapiens): > 3850
15 | CCCCCn1cc(C(=O)Nc2ccccc2)c(=O)cc1C(C)(C)C | > 60% | > 60% | 9.2 nM |  | 8.3 nM | 87.9 nM | 
16 | CCCCCn1cc(C(=O)NC(C)C23CC4CC(CC(C4)C2)C3)c(=O)cc1C(C)(C)C (racemic) | > 60% | > 60% | 9 nM | 60% | 47.1 nM | 548 nM | 
17 | CCCCCn1cc(C(=O)NC23CC4CC(CC(C4)C2)C3)c(=O)c(-c2cccc(C(C)=O)c2)c1C | > 60% | > 60% | > 1000 nM |  |  |  | 
18 | CCCCCn1cc(C(=O)NC23CC4CC(CC(C4)C2)C3)c(=O)c(-c2ccc(CC)cc2)c1C | > 60% | > 60% | 54.3 nM |  | 39.9 nM | > 1000 nM | 
19 | CCCCCn1cc(C(=O)NCC23CC4CC(CC(C4)C2)C3)c(=O)cc1C | > 60% | > 60% | 15.2 nM | 55.9% | 53.1 nM | > 1000 nM | Ratio Ki (Homo sapiens): > 10
20 | CCCCCn1cc(C(=O)NN2CCCCC2)c(=O)cc1C | > 60% | > 60% | > 1000 nM |  |  |  | 
21 | CCCCCn1cc(C(=O)NC23CC4CC(CC(C4)C2)C3)c(=O)c(-c2ccncc2)c1C | > 60% | > 60% | 36.5 nM | 61.4% | 114 nM | > 1000 nM | Activity (Mus musculus [7]): 3.1; Papp A→B at 1 h, 10 µM [8]: 49.9 ×10⁻⁶ cm/s; Activity (Mus musculus [9]): inactive; Ratio Ki (Homo sapiens): > 10; inhibition at 10 µM [10]: 33.7%; Activity (Mus musculus [11]): 34.1%; Activity (Mus musculus [12]): inactive; remaining at 1 h, 1 µM [13]: 1%; microsomal CLint at 1 µM [14]: > 200 µL/min/mg; fraction unbound [15]: 0.07
22 | CCCCCn1cc(C(=O)NC2CCCCC2)c(=O)cc1C | > 60% | > 60% | 24.4 nM | 74.9% | 49.9 nM | > 1000 nM | Ratio Ki (Homo sapiens): > 10
23 | CCCCCn1cc(C(=O)NC23CC4CC(CC(C4)C2)C3)c(=O)c(C2CC2)c1C | > 60% | > 60% | 13.4 nM |  | 88.5 nM | 105 nM | 
24 | CCCCCn1cc(C(=O)NCC23CC4CC(CC(C4)C2)C3)c(=O)cc1C(C)(C)C | > 60% | > 60% | 10.2 nM | 62.2% | 49.2 nM | > 1000 nM | 
25 | CCCCCn1cc(C(=O)NC23CC4CC(CC(C4)C2)C3)c(=O)c(I)c1C | > 60% | > 60% | 20.8 nM |  | 11.9 nM | 193 nM | 
26 | Cc1cc(=O)c(C(=O)NC23CC4CC(CC(C4)C2)C3)cn1CC1CCOCC1 | > 60% | > 60% | 24.1 nM | 66.3% | 47.4 nM | > 1000 nM | Ratio Ki (Homo sapiens): > 10
27 | COCCCn1cc(C(=O)NC23CC4CC(CC(C4)C2)C3)c(=O)cc1C | > 60% | > 60% | > 1000 nM |  |  |  | 
28 | Cc1cc(=O)c(C(=O)NC23CC4CC(CC(C4)C2)C3)cn1CCC1OCCO1 | > 60% | > 60% | > 1000 nM |  |  |  | 
29 | CCCCCn1cc(C(=O)NC23CC4CC(CC(C4)C2)C3)c(=O)c(-c2ccccc2)c1C | > 60% | > 60% | 189 nM |  |  |  | 
30 | CCCCCn1cc(C(=O)NC23CC4CC(CC(C4)C2)C3)c(=O)cc1C(C)(C)C |  |  |  | 19.3% |  |  | Papp A→B at 1 h, 10 µM [8]: 9.8 ×10⁻⁶ cm/s; inhibition at 10 µM [10]: 94.5%; remaining at 1 h, 1 µM [13]: 1%; microsomal CLint at 1 µM [14]: > 200 µL/min/mg; fraction unbound [15]: 0.01
